# Laboratory results published in ChEMBL document CHEMBL1132417, “Novel esters and amides of nonsteroidal antiinflammatory carboxylic acids as antioxidants and antiproliferative agents” (J Med Chem, 1999).
# Key:
# [1] = Inhibition of proliferation measured by inhibition of [3H]thymidine incorporation by HMVEC-L cells; assay type: functional, cell-based, Homo sapiens
# How it was run: (§1)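 Human lung microvascular endothelial cells (HMVEC-L, donor, passages 3–9) were grown in EGM-MV to 75–90% confluence. Cells were given compound in fresh medium at 37 °C for 18 h, then pulsed 6 h with [3H]thymidine (2.5 μCi per 200 μL). TCA-precipitated DNA was solubilised in SDS and counted by liquid scintillation. IC50 by linear regression, or % inhibition at the stated concentration.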
# Bos taurus = species on record: Bos taurus; assay: Inhibition of [Fe(2+)]/ascorbate-induced oxidation of bovine heart membranes(antioxidant BHMLO); assay type: functional
# How it was run: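 Bovine heart membranes (KCl-washed, 100000g pellet, 20 mg/mL protein stock in 25 mM HEPES/150 mM NaCl pH 7.4) were preincubated with compound for 30 min at 37 °C. Peroxidation was started with FeCl2/ascorbic acid and run for 15 min at 21 °C. TBARS were developed by heating at 80 °C and read at 540 nm against a malonaldehyde bis(dimethyl acetal) standard curve. IC50 by linear regression.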
# [2] = (§2) Compound was evaluated for in vitro inhibition of proliferation measured by inhibition of [3H]thymidine incorporation by HMVEC-L cells; assay type: functional, Homo sapiens; set-up: concentration or dose not given beside the values; how it was run: as §1
# HMVEC-L = assay: as §2; assay type: functional; set-up: concentration or dose not given beside the values; conditions: Homo sapiens, dose or concentration not given here; how it was run: as §1
Compound,IC50 (Bos taurus) [µM],IC50 [1] [µM],Inhibition [2] [%],inhibition (HMVEC-L) [%]
COc1ccc2cc(C(C)C(=O)NCCC3(C)Cc4c(C)c(O)c(C)c(C)c4O3)ccc2c1 (stereo not drawn),5.6,1.9,,
COc1ccc2cc([C@H](C)C(=O)NCC3(C)CCc4c(C)c(OC(C)=O)c(C)c(C)c4O3)ccc2c1 (stereo partly drawn),,4,,
COc1ccc2cc(CC(=O)O)ccc2c1 [6-METHOXY-2-NAPHTHYLACETIC ACID],,,5,
COc1ccc2cc(CC(=O)OCCC3(C)CCc4c(C)c(O)c(C)c(C)c4O3)ccc2c1 (stereo not drawn),4.5,,44,
COc1ccc2cc([C@@H](C)C(=O)OCC[C@@]3(C)CCc4c(C)c(O)c(C)c(C)c4O3)ccc2c1,,22,,
COc1ccc2cc([C@@H](C)C(=O)NCC3(C)CCc4c(C)c(O)c(C)c(C)c4O3)ccc2c1 (stereo partly drawn),4.8,4.5,,
COc1ccc2cc([C@H](C)C(=O)OCCC3(C)CCc4c(C)c(O)c(C)c(C)c4O3)ccc2c1 (stereo partly drawn),7.66,12.9,,
COc1ccc2cc(C(C)C(=O)OCCC3(C)CCc4c(C)c(OC)c(C)c(C)c4O3)ccc2c1 (stereo not drawn),14000,25,,
VITAMIN E [listing 1 of 2 here],,,,22
COc1ccc2cc(C(C)C(=O)OCC3(C)Cc4c(C)c(O)c(C)c(C)c4O3)ccc2c1 (stereo not drawn),4.83,7.3,,
COc1ccc2cc(C(C)C(=O)NCCC3(C)CCc4c(C)c(O)c(C)c(C)c4O3)ccc2c1 (stereo not drawn),4.67,7.4,,
COc1ccc2cc([C@H](C)C(=O)O)ccc2c1 [NAPROXEN],,> 50,,
VITAMIN E [listing 2 of 2 here],5170,,,
COc1ccc2cc(C(C)C(=O)OCCC3(C)CCc4c(C)c(OC(C)=O)c(C)c(C)c4O3)ccc2c1 (stereo not drawn),4.5,11.5,,
COc1ccc2cc(C(C)C(=O)OCC3(C)CCc4c(C)c(O)c(C)c(C)c4O3)ccc2c1 (stereo not drawn),4.36,11.3,,

# Further lines, with some results ahead:
IC50 (Bos taurus) [µM],Compound,IC50 [1] [µM],Inhibition [2] [%],inhibition (HMVEC-L) [%]
3.82,Cc1c(C)c2c(c(C)c1O)CCC(C)(CCO)O2 (stereo not drawn),,30,
1.6,COc1ccc2cc(C(C)C(=O)NCC3(C)CCc4c(C)c(OC(C)=O)c(C)c(C)c4O3)ccc2c1 (stereo not drawn),3.3,,
25.6,Cc1c(C)c2c(c(C)c1O)CCC(C)(C(=O)O)O2 (stereo not drawn) [TROLOX],,20,
2.5,COc1ccc2cc([C@H](C)C(=O)NCC3(C)CCc4c(C)c(O)c(C)c(C)c4O3)ccc2c1 (stereo partly drawn),4.3,,
4.4,COc1ccc2cc([C@H](C)COC(=O)CC3(C)CCc4c(C)c(O)c(C)c(C)c4O3)ccc2c1 (stereo partly drawn),12,,
11.6,"COc1ccc2cc(C(C)C(=O)OCC[C@@]3(C)CCc4c(C)c(O)c(C)c(C)c4O3)ccc2c1 (single isomer, unassigned)",11.7,,
4.87,COc1ccc2cc([C@H](C)C(=O)OCCC3(C)Cc4c(C)c(O)c(C)c(C)c4O3)ccc2c1 (stereo in doubt; 2a),9.1,,
9.6,COc1ccc2cc([C@H](C)C(=O)OCC[C@]3(C)CCc4c(C)c(O)c(C)c(C)c4O3)ccc2c1,16.4,,
3.99,COc1ccc2cc(C(C)C(=O)NCC3(C)CCc4c(C)c(O)c(C)c(C)c4O3)ccc2c1 (stereo not drawn),4.3,,
5.2,COc1ccc2cc([C@H](C)C(=O)OCCC3(C)Cc4c(C)c(O)c(C)c(C)c4O3)ccc2c1 (stereo in doubt; 2b),16.6,,
5.1,COc1ccc2cc([C@H](C)C(=O)OCCC3(C)Cc4c(C)c(O)c(C)c(C)c4O3)ccc2c1 (stereo in doubt; 2c),16.4,,
5.2,COc1ccc2cc([C@H](C)C(=O)OCC3(C)COc4c(C)c(C)c(O)c(C)c43)ccc2c1 (stereo partly drawn),19,,
